Results pooled from the literature.
Each line is one published result; the experiments were not run side by side.
Organism: Pseudomonas aeruginosa
Effect on: microbial growth

| SMILES | method | strain | time | MIC |
| --- | --- | --- | --- | --- |
| CCCNc1nc(N(C)C)c2c(c1O)C(=O)C1=C(O)[C@]3(O)C(=O)C(C(N)=O)=C(O)[C@@H](N(C)C)[C@@H]3C[C@@H]1C2.Cl.Cl | broth dilution | ATCC27853 | – | > 32 µg/mL |
| CCCCCCC/C=C/C(=O)N1C(=O)/C(=C(/C)O)C(=O)C1CCC(=O)O (stereo not shown) | – | PA01 | – | > 200 µg/mL |
| CC(C)Oc1c(NC(=O)c2ccc(NC(=O)[C@H](CC(N)=O)NC(=O)c3ccc(NC(=O)c4ccc([N+](=O)[O-])cc4)cc3)cc2)ccc(C(=O)Nc2ccc(C(=O)O)c(F)c2)c1O | – | PA14 | – | > 64 µg/mL |
| CN(C)[C@@H]1C(O)=C(C(N)=O)C(=O)[C@@]2(O)C(O)=C3C(=O)c4c(cc5ccc(CN6CCCCC6)cc5c4O)C[C@H]3C[C@@H]12 | broth dilution | ATCC27853 | – | 32 µg/mL |
| CC(C)Nc1nc(Cl)c2c(c1O)C(=O)C1=C(O)[C@]3(O)C(=O)C(C(N)=O)=C(O)[C@@H](N(C)C)[C@@H]3C[C@@H]1C2.Cl.Cl.Cl | broth dilution | ATCC27853 | – | > 32 µg/mL |
| COc1c(C)c(OC(=O)c2ccc(C)cc2)c(C)c(O)c1C(=O)/C=C/c1ccccc1 | broth dilution | ATCC27853 | – | 5000 µg/mL |
| CC(C)Oc1c(NC(=O)c2ccc(NC(=O)[C@H](CC(N)=O)NC(=O)c3ccc(NC(=O)c4ccc(NC(N)=O)cc4)cc3)cc2)ccc(C(=O)Nc2ccc(C(=O)O)cc2)c1O | – | PA14 | – | > 64 µg/mL |
| Clc1ccc(Cn2c(-c3ccc(Cl)cc3)nc3ccccc32)cc1 | broth dilution | ATCC27853 | – | 256 µg/mL |
| C/C(O)=C1\C(=O)C(CC(C)C)N(C(=O)CCCCCc2ccccc2)C1=O (stereo not shown) | – | PA01 | – | > 200 µg/mL |
| CCCCCCC#Cc1cncc(-c2nnc(SCc3ccc(Cl)c(F)c3)n2C)c1 | – | – | – | ≥ 20 µg/mL |
| CO[C@H]1/C=C/O[C@@]2(C)Oc3c(C)c(O)c4c(O)c(c(/C=N/N5CCN(C)CC5)c(O)c4c3C2=O)NC(=O)/C(C)=C\C=C\[C@H](C)[C@H](O)[C@@H](C)[C@@H](O)[C@@H](C)[C@H](OC(C)=O)[C@@H]1C | – | ATCC27853 | – | 16 µg/mL |
| Cc1cccc(NCc2ccc(Oc3ccccn3)cc2)c1 | – | – | – | > 25 µg/mL |
| O=C(CCCCCC[P+](c1ccccc1)(c1ccccc1)c1ccccc1)Nc1ccc(O)c(O)c1.[Br-] | broth dilution | ATCC27853 | 18 h | > 32 µg/mL |
| Cn1cc(NC(=O)C(CC(N)=O)NC(=O)c2ccc(NC(=O)c3ccc(C#N)cc3)cc2)cc1-c1nc2ccc(C(=O)Nc3ccc(C(=O)O)cc3)c(O)c2[nH]1 (stereo not shown) | – | PA14 | – | > 64 µg/mL |
| Cc1ccc(C)n1-c1ccc(-c2nnc(S)s2)cc1 | broth dilution | ATCC10145 | 18 h | 2 µg/mL |
| O=C(Cc1cc(O)c(O)c(O)c1)NCCCCCCCC[P+](c1ccccc1)(c1ccccc1)c1ccccc1.[Br-] | broth dilution | ATCC27853 | 18 h | > 32 µg/mL |
| O=C(O)c1cn(C2CC2)c2cc(N3CCNCC3)c(F)cc2c1=O | – | – | – | 1.6 µg/mL |
| CCCCCCCC(=O)Oc1c(C)c(O)c(C(=O)/C=C/c2ccccc2)c(OC)c1C | broth dilution | ATCC27853 | – | 5000 µg/mL |
| CCCCCCC#Cc1cncc(-c2nnc(SCc3ccc(Cl)cc3)n2C2CC2)c1 | – | – | – | ≥ 20 µg/mL |

| SMILES | method | strain | time | MIC |
| --- | --- | --- | --- | --- |
| CN(C)[C@@H]1C(O)=C(C(N)=O)C(=O)[C@@]2(O)C(O)=C3C(=O)c4c(O)cnc(-c5ccccc5)c4C[C@H]3C[C@@H]12.Cl.Cl | broth dilution | ATCC27853 | – | > 32 µg/mL |
| C[C@H]1[C@H](NC(=O)/C(=N\OC(C)(C)C(=O)O)c2csc(N)n2)C(=O)N1S(=O)(=O)O | agar dilution | PAO1 | – | 4 µg/mL |
| CCCCCCC/C=C/C(=O)N1C(=O)/C(=C(\O)c2ccccc2)C(=O)C1CC(C)C (stereo not shown) | – | PA01 | – | > 200 µg/mL |
| CC1(C)SC2C(NC(=O)C(NC(=O)C3=C(O)C(Cc4ccc(F)cc4)NC3=O)c3ccccc3)C(=O)N2C1C(=O)O (stereo not shown) | – | – | – | 25 µg/mL |
| CC(C)Oc1c(NC(=O)c2ccc(NC(=O)[C@H](CC(N)=O)NC(=O)c3ccc(NC(=O)c4ccc([N+](=O)[O-])c(OC(C)C)c4O)cc3)cc2)ccc(C(=O)Nc2ccc(C(=O)O)cc2)c1O | – | PA14 | – | > 64 µg/mL |
| CC1(C)SC2C(NC(=O)C(NC(=O)C3=C(O)C(Cc4ccccc4)NC3=O)c3ccccc3)C(=O)N2C1C(=O)O (stereo not shown) | – | – | – | 6.25 µg/mL |
| O=[N+]([O-])c1ccc(-c2nc3cccc(O)c3[nH]2)o1 | broth dilution | ATCC27853 | – | > 64 µg/mL |
| COc1c2c(c(O)c3cc(CN(C)C)ccc13)C(=O)C1=C(O)[C@]3(O)C(=O)C(C(N)=O)=C(O)[C@@H](N(C)C)[C@@H]3C[C@@H]1C2 | broth dilution | ATCC27853 | – | 16 µg/mL |
| O=C1NN=C(N=Cc2ccccc2)C1=NNn1c(-c2ccccc2)nc2ccccc2c1=O | broth dilution | – | 24 h | 114 µM |
| Cc1ccc(C)n1-c1ccc(C(=O)NNC=O)cc1 | broth dilution | ATCC10145 | 18 h | 125 µg/mL |
| CC(=O)NCN1N=C(C)C(=NNn2c(-c3ccccc3)nc3ccccc3c2=O)C1=O | broth dilution | – | 24 h | 59.9 µM |
| CC1COc2c(N3CCN(C)CC3)c(F)cc3c(=O)c(C(=O)O)cn1c23 (stereo not shown) | broth dilution | PAO1 | – | 1 µg/mL |
| CC(C)Oc1c(NC(=O)c2ccc(NC(=O)[C@H](CC(N)=O)NC(=O)c3ccc(NC(=O)c4ccc(C#N)cc4)cc3)cc2)ccc(C(=O)O)c1O | – | PA14 | – | > 64 µg/mL |
| CC1(C)S[C@@H]2[C@H](NC(=O)C(C(=O)O)c3ccccc3)C(=O)N2[C@H]1C(=O)O (stereo partly shown) | broth dilution | – | – | > 200 µM |
| CC(C)Oc1c(NC(=O)c2ccc(NC(=O)[C@H](CC(N)=O)NC(=O)c3ccc(NC(=O)c4ccc5c(c4)COC5=O)cc3)cc2)ccc(C(=O)Nc2ccc(C(=O)O)cc2)c1O | – | PA14 | – | > 64 µg/mL |
| O=[N+]([O-])c1ccc(-c2nc3ccccc3n2Cc2ccccc2)cc1 | broth dilution | ATCC27853 | – | 128 µg/mL |
| CN(C)c1cc(CNCC(C)(C)C)c(O)c2c1C[C@H]1C[C@H]3[C@H](N(C)C)C(O)=C(C(N)=O)C(=O)[C@@]3(O)C(O)=C1C2=O | broth dilution | ATCC27853 | – | > 32 µg/mL |
| CC(C)COc1c(NC(=O)c2ccc(NC(=O)[C@H](CC(N)=O)NC(=O)c3ccc(NC(=O)c4ccc(C#N)cc4)cc3)cc2)ccc(C(=O)Nc2ccc(C(=O)O)cc2)c1O | – | PA14 | – | > 64 µg/mL |
